thrombin 1536 – human alpha-thrombin inhibitors, primary screen, counter-screen for coagulation protease inhibitor project, biochemical, 1536-well, fluorogenic AMC substrate; Prothrombin (Homo sapiens), P00734; Boc-VPR-AMC fluorogenic substrate cleavage; inhibition, % at 5 µM; 220,000 compounds, 0.26% hits;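 active = inhibition at or above 40%; inactive = inhibition below 40%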;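 note: 0% = enzyme with no compound and 100% = wells without enzyme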
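Assay system: human alpha-thrombin enzyme. Reagent: Boc-VPR-AMC substrate, 15 µM final. Compound dosing: one concentration per compound, 5 µM, with 0.2% DMSO. Incubation: room-temperature reaction. Technique: AMC fluorescence, 355/460 nm. Measure: % inhibition relative to enzyme controls and enzyme-free blanks.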
AHR act – AHR activators, primary screen, cell-based, luminescence, luciferase reporter, human. Aryl hydrocarbon receptor (Homo sapiens), P35869. AHR-responsive luciferase reporter cells. activation, % at 5 µM. 320,000 compounds, 2.5% hits. AID 2796, 2010; in the data active = activation above about 47%;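 note: 0% = vehicle wells and 100% = reference agonist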
STAT3 activator – IL-6 driven STAT3 reporter potentiators, primary screen, U3A cells, luciferase, luminescence, MLSCN library | IL-6 STAT3-luciferase reporter; 100% = signal with IL-6 EC80 alone | activation (% of control), % at 5.6 µM | 190,000 compounds, 0.91% hits;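 active = activation above the screen-wide mean of compound activation plus 3 SD, cut at about 130% in these data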;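 note: 0% = background luminescence of wells with medium and substrate only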
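Material: STAT3-luciferase reporter U3A cells. Controls: IL-6-treated wells, 100% activation. Read-out: % activation versus median of IL-6-stimulated wells. Probe or stimulus: IL-6 stimulus at 33 ng/mL final. Timing: compound 1 h, then IL-6 6 h at 37 °C. Signal: reporter luminescence signal.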
KLK5 inh – human KLK5 protease inhibitors, primary screen, biochemical, 1536-well | inhibition, % at 5 µM | AID 873, 2007 | Kallikrein-5 (Homo sapiens), Q9Y337 | 210,000 compounds, 0.59% hits | recombinant hK5, fluorogenic AMC substrate cleavage;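 active = inhibition of 40% or more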;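 note: 0% = enzyme controls without compound and 100% = no-enzyme blanks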
Target sequence (Q9Y337 67-293 limits assumed): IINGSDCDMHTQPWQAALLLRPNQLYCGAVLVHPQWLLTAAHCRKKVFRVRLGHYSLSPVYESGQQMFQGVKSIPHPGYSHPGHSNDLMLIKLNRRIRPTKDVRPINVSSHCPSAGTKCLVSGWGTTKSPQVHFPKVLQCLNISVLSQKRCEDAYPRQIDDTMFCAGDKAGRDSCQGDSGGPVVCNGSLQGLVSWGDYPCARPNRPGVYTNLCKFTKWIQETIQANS
FXIa inh 1536 – human FXIa protease inhibitors, primary screen, biochemical, 1536-well | AID 798, 2007 | Coagulation factor XI (Homo sapiens), P03951 | purified FXIa, Boc-Glu-Ala-Arg-AMC fluorogenic substrate | 220,000 compounds, 0.14% hits | inhibition, % at 5 µM;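 active = inhibition of at least 40%; inactive = inhibition below 40%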;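 note: fluorescence of freed AMC excited at 355 nm; 0% = enzyme without compound and 100% = no enzyme blank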
FXIIa inh 1536 – human FXIIa protease inhibitors, primary screen, biochemical, 1536-well. Coagulation factor XII (Homo sapiens), P00748. AID 800, 2007. inhibition, % at 5 µM. 220,000 compounds, 0.3% hits. purified FXIIa, Boc-QGR-AMC fluorogenic substrate, 2 h; in the data active = inhibition above about 40%;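 note: 0% = enzyme with no compound and 100% = blank without enzyme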
* hit, by the source's call; . = no result shown. Only some compounds are listed: those with a hit (about 3.5% of all), similar ones and a draw of the others.

SMILES	thrombin 1536	AHR act	STAT3 activator	KLK5 inh	FXIa inh 1536	FXIIa inh 1536
Cn1c(=O)oc2cc(S(=O)(=O)NCCC(=O)N3CCN(c4ccccc4F)CC3)ccc21	.	2	.	.	.	.
CC1=NN(C(N)=S)C(=O)C1N=Nc1cccc([N+](=O)[O-])c1 (stereo unspecified)	.	63*	.	.	.	.
Cc1cccc(N2C(=O)CS/C2=N\NC(=O)c2ccc(Br)cc2)c1C	23	7	96	57*	25	14
COc1cc(C(=O)Nn2cnnc2)ccc1OC(F)F	.	0	.	.	.	.
CCOc1ccc(N(CC(=O)Nc2ccc(OC)cc2OC)S(=O)(=O)c2c(C)[nH]c(=O)[nH]c2=O)cc1	.	1	.	.	.	.
Brc1ccccc1-n1nnc(-c2cnc3ccccc3c2)n1	.	54*	.	.	.	.
O=C(NCC1CCCO1)C1CCN(S(=O)(=O)c2cccc3nonc23)CC1 (stereo unspecified)	-5	3	101	-9	-4	3
O=C(O)c1cc(N2CCOCC2)nc2ccccc12	.	0	.	.	.	.
O=C(Nc1ccc(F)c(Cl)c1)c1ccccc1	.	56*	.	.	.	.
CCc1c(C)nc2cc(-c3cccc(Br)c3)[nH]n2c1=O	.	70*	.	.	.	.
O=C(N/N=C/c1ccncc1)c1cccc(NC(=O)c2ccc(Cl)cc2)c1	-10	1	102	-17	-1	8
CCC1CCC2(CC1)SCC(=O)N2c1ccccc1 (stereo unspecified)	13	-1	.	63*	59*	30
c1ccc(-c2nc3ccccc3[nH]2)nc1	-3	17	92	-16	-5	4
CC(C)CN(C(=O)COC(=O)Cc1c[nH]c2ccccc12)C1CCS(=O)(=O)C1 (stereo unspecified)	-4	21	133*	-5	-3	10
O=C(/C(=C/O)N=Nc1ccc(Cl)cc1)c1ccncc1	2	73*	104	3	-3	6
CCC(=O)Nc1cc(C(C)C)c(O)cc1C	18	0	101	83*	6	18
Cc1cc(C)c2c(N)c(C(=O)NN3CC(=O)N(c4cccc(Cl)c4)CC3=O)sc2n1	-1	3	.	1	-3	3
Cc1occc1C(=O)N/N=C/c1ccc(Br)s1	28	2	96	49*	17	34
Cc1nc(C)c(-c2csc(Nc3cccnc3)n2)s1	-3	94*	112	-11	5	11
Cc1cc(C)n(-c2nnc(C)n2NS(=O)(=O)c2ccc(F)cc2)n1	2	1	95	4	10	71*
COc1cc(-c2cc(-c3ccccc3)nc(SCC(=O)Nc3nccs3)c2C#N)cc(OC)c1OC	3	6	106	-24	-8	-11
COc1ccccc1Nc1nc(-c2sc(NC(=O)C(C)(C)C)nc2C)cs1	0	29	91	-10	8	13
O=C(CCCN1C(=O)CCC1=O)Nc1ccccc1F	5	3	99	3	3	13
O=C(c1cc2cc(Cl)ccc2[nH]1)N1CCN(Cc2ccc3c(c2)OCO3)CC1	.	19	.	.	.	.
O=C(CCN1C(=O)C2C3C=CC(C3)C2C1=O)NC1CCCc2ccccc21 (stereo unspecified)	14	14	111	53*	13	23
SMILES	thrombin 1536	AHR act	STAT3 activator	KLK5 inh	FXIa inh 1536	FXIIa inh 1536
O=C(O)/C=C/C(=O)N1CCN(S(=O)(=O)c2cc(C(F)(F)F)ccc2Cl)CC1	18	-1	105	53*	34	31
COc1ccc(N(CCCN2C(=O)c3cccc4cccc(c34)C2=O)C(=O)c2ccncc2)cc1	.	76*	113	2	5	9
Clc1ccc(N=c2ssnc2Cl)cc1	-4	59*	105	-5	5	8
CCC(SC1=N/C(=C/c2ccccc2OC)C(=O)N1c1ccccc1)C(=O)Nc1cc(C)on1 (stereo unspecified)	1	2	97	3	3	16
CC1(C)CC2CC(C)(CN2CC(=O)C(C#N)c2ccccc2)C1 (stereo unspecified)	3	3	109	115*	-9	-4
CC(C)NC(=S)N=Nc1c(O)[nH]c2ccc(C(C)C)cc12	-11	67*	93	-10	23	29
CSCCC(NS(=O)(=O)c1ccccc1F)C(=O)Nc1ccncc1 (stereo unspecified)	.	4	.	.	.	.
CCN(CC)C(=O)c1sc(NC(=O)Cc2ccc(OC)cc2)c(C#N)c1C	6	1	115	4	1	13
c1ccc(C2=Nc3ccccc3OC2)cc1	3	21	100	14	3	17
Cc1nc(NC(=O)CCN2C(=O)C3CC=CCC3C2=O)sc1C (stereo unspecified)	.	7	.	.	.	.
O=C(N/N=C/C(Cl)=C\c1ccccc1)c1cnccn1	17	1	106	56*	7	18
O=C(Nc1cc2c(cc1C(=O)O)OCCCO2)c1ccc(C(F)(F)F)cc1	.	73*	.	.	.	.
Cc1nc(NCCc2ccc(F)cc2)c2nnn(Cc3ccccc3)c2n1	.	1	.	.	.	.
CC(C)c1ccccc1NC1=CC(=O)CC(C)(C)C1	-4	3	92	-15	6	16
COc1cc2ccccc2cc1C(=O)NC(=S)Nc1ccc(C(=O)O)cc1	.	52*	.	.	.	.
O=C(Nc1ccccc1-c1ccccc1)C1CCCN(c2ncccn2)C1 (stereo unspecified)	5	3	99	-5	10	28
CCc1ccc(N(CC(=O)NC(C)(C)CC)C(=O)CCC(=O)Nc2nccs2)cc1	.	3	.	.	.	.
N/C(=N\OC(=O)c1cccc(Br)c1)c1ccncc1	0	53*	94	.	2	7
O=C(NC1CC1)C1=C[C@@H](C2CC2)C[C@@H](OCCCCO)O1	.	2	.	.	.	.
CC1(C)Oc2ccc(C(=O)NC3CCCC3)cc2N(CC(=O)NC2CCCC2)C1=O	1	3	101	10	20	64*
CCC(C)/C(C)=N/NC(=O)c1ccc(COc2ccc(Cl)c(C)c2)cc1 (stereo unspecified)	-7	3	114	-16	-7	-3
